Converted amounts (≈) assume the structure as drawn.
Legend:
[1] = system: Vero; assay: Cytotoxicity against Vero cells after 72 hrs by MTT assay; type: cell-based; settings: Chlorocebus sabaeus
Procedure, shortened: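 Vero cells were exposed to serially diluted compound up to 62.5 µg/mL for 72 h. Viability was read by cellular conversion of MTT to formazan (CellTiter 96 non-radioactive proliferation assay), and IC50 was derived.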

[2] = system: Mycobacterium tuberculosis; assay: Antimycobacterial activity against Mycobacterium tuberculosis H37Rv by agar dilution method; type: functional
Procedure, shortened: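 MIC was determined by agar dilution, in duplicate.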

[3] = system: Mycolicibacterium smegmatis; assay: Antimicrobial activity against Mycobacterium smegmatis by agar dilution method; type: functional
Procedure, shortened: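 Agar dilution against M. smegmatis ATCC 14468; MIC determined in duplicate.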

SMILES | IC50 [1] | MIC [2] | MIC [3]
O=C(O)c1cn(-c2ccc(F)cc2)c2nc(N3CCC(N4CCCCC4)CC3)c([N+](=O)[O-])cc2c1=O | > 126 µM | 3.15 µM (≈ 1.56 µg/mL) | 25.2 µM (≈ 12.5 µg/mL)
CN1CCN(c2nc3c(cc2[N+](=O)[O-])c(=O)c(C(=O)O)cn3C2CC2)CC1c1ccccc1 (configuration not stated) | 139 µM | 6.96 µM (≈ 3.13 µg/mL) | 27.8 µM (≈ 12.5 µg/mL)
CC(C)(C)NC(=O)C1c2ccccc2CCN1c1nc2c(cc1[N+](=O)[O-])c(=O)c(C(=O)O)cn2-c1ccc(F)cc1 (configuration not stated) | 112 µM | 2.79 µM (≈ 1.56 µg/mL) | 11.2 µM (≈ 6.25 µg/mL)
CC(C)(C)n1cc(C(=O)O)c(=O)c2cc([N+](=O)[O-])c(N3CCC(N4CCCCC4)CC3)nc21 | > 137 µM | 1.7 µM (≈ 0.778 µg/mL) | 6.84 µM (≈ 3.13 µg/mL)
COc1ccc(CC2C3=C(CCCC3)CCN2c2nc3c(cc2[N+](=O)[O-])c(=O)c(C(=O)O)cn3C(C)(C)C)cc1 (configuration not stated) | > 114 µM | 5.73 µM (≈ 3.13 µg/mL) | 11.4 µM (≈ 6.25 µg/mL)
CCN(CC)C(=O)C1CCCN(c2nc3c(cc2[N+](=O)[O-])c(=O)c(C(=O)O)cn3C(C)(C)C)C1 (configuration not stated) | > 132 µM | 3.29 µM (≈ 1.56 µg/mL) | 106 µM (≈ 50 µg/mL)
CC(C)(C)n1cc(C(=O)O)c(=O)c2cc([N+](=O)[O-])c(N3CCC(n4c(=O)[nH]c5cc(Cl)ccc54)CC3)nc21 | 57.7 µM | 2.88 µM (≈ 1.56 µg/mL) | 11.5 µM (≈ 6.24 µg/mL)
CC(C)(C)n1cc(C(=O)O)c(=O)c2cc([N+](=O)[O-])c(N3CCN(C(=O)C4COc5ccccc5O4)CC3)nc21 (configuration not stated) | 116 µM | 1.45 µM (≈ 0.779 µg/mL) | 5.82 µM (≈ 3.13 µg/mL)
CC(C)(C)n1cc(C(=O)O)c(=O)c2cc([N+](=O)[O-])c(N3CCn4cc(C(=O)O)nc4C3)nc21 | > 137 µM | 0.42 µM (≈ 0.192 µg/mL) | 6.86 µM (≈ 3.13 µg/mL)
CC(C)(C)NC(=O)C1c2ccccc2CCN1c1nc2c(cc1[N+](=O)[O-])c(=O)c(C(=O)O)cn2C1CC1 (configuration not stated) | 124 µM | 3.09 µM (≈ 1.56 µg/mL) | 24.7 µM (≈ 12.5 µg/mL)
O=C(O)c1cn(-c2ccc(F)cc2)c2nc(N3CCN(C(=O)c4ccco4)CC3)c([N+](=O)[O-])cc2c1=O | 123 µM | 3.07 µM (≈ 1.56 µg/mL) | 24.6 µM (≈ 12.5 µg/mL)
O=C(O)c1cn(-c2ccc(F)cc2)c2nc(N3CCN(C(=O)C4COc5ccccc5O4)CC3)c([N+](=O)[O-])cc2c1=O (configuration not stated) | > 54.3 µM | 10.9 µM (≈ 6.25 µg/mL) | 21.7 µM (≈ 12.5 µg/mL)
O=C(O)c1cn(C2CC2)c2nc(N3CCSCC3)c([N+](=O)[O-])cc2c1=O | 166 µM | 8.32 µM (≈ 3.13 µg/mL) | 33.2 µM (≈ 12.5 µg/mL)
O=C(O)c1cn(C2CC2)c2nc(N3CCN(C(c4ccccc4)c4ccc(Cl)cc4)CC3)c([N+](=O)[O-])cc2c1=O (configuration not stated) | 112 µM | 5.59 µM (≈ 3.13 µg/mL) | 22.3 µM (≈ 12.5 µg/mL)
CC1(C)COCN1c1nc2c(cc1[N+](=O)[O-])c(=O)c(C(=O)O)cn2C1CC1 | 167 µM | 0.51 µM (≈ 0.191 µg/mL) | 4.17 µM (≈ 1.56 µg/mL)
CC(C)(C)n1cc(C(=O)O)c(=O)c2cc([N+](=O)[O-])c(N3CCN(C(=O)c4ccco4)CC3)nc21 | 133 µM | 3.32 µM (≈ 1.56 µg/mL) | 6.67 µM (≈ 3.13 µg/mL)
O=C(O)c1cn(-c2ccc(F)cc2)c2nc(N3CCC(n4c(=O)[nH]c5cc(Cl)ccc54)CC3)c([N+](=O)[O-])cc2c1=O | 53.9 µM | 2.69 µM (≈ 1.56 µg/mL) | 10.8 µM (≈ 6.25 µg/mL)
CCN(CC)C(=O)C1CCCN(c2nc3c(cc2[N+](=O)[O-])c(=O)c(C(=O)O)cn3C2CC2)C1 (configuration not stated) | > 137 µM | 3.41 µM (≈ 1.56 µg/mL) | 109 µM (≈ 50 µg/mL)
O=C(O)c1cn(C2CC2)c2nc(N3CCN(C(=O)c4ccco4)CC3)c([N+](=O)[O-])cc2c1=O | 68.9 µM | 6.9 µM (≈ 3.13 µg/mL) | 27.6 µM (≈ 12.5 µg/mL)
CCN(CC)C(=O)C1CCCN(c2nc3c(cc2[N+](=O)[O-])c(=O)c(C(=O)O)cn3-c2ccc(F)cc2)C1 (configuration not stated) | > 122 µM | 3.05 µM (≈ 1.56 µg/mL) | 12.2 µM (≈ 6.25 µg/mL)

SMILES | IC50 [1] | MIC [2] | MIC [3]
O=C(O)c1cn(-c2ccc(F)cc2)c2nc(N3CCN(C(c4ccccc4)c4ccc(Cl)cc4)CC3)c([N+](=O)[O-])cc2c1=O (configuration not stated) | 102 µM | 1.27 µM (≈ 0.78 µg/mL) | 5.09 µM (≈ 3.13 µg/mL)
O=C(O)c1cn(C2CC2)c2nc(N3CCC(N4CCCCC4)CC3)c([N+](=O)[O-])cc2c1=O | > 142 µM | 7.09 µM (≈ 3.13 µg/mL) | 28.3 µM (≈ 12.5 µg/mL)
CC(C)(C)n1cc(C(=O)O)c(=O)c2cc([N+](=O)[O-])c(N3CCC(O)(c4ccc(Cl)cc4)CC3)nc21 | 125 µM | 3.11 µM (≈ 1.56 µg/mL) | 24.9 µM (≈ 12.5 µg/mL)
CC1CN(c2nc3c(cc2[N+](=O)[O-])c(=O)c(C(=O)O)cn3C2CC2)CC(C)O1 (configuration not stated) | > 161 µM | 4.02 µM (≈ 1.56 µg/mL) | 32.2 µM (≈ 12.5 µg/mL)
O=C(O)c1cn(C2CC2)c2nc(N3CCN(C(=O)C4COc5ccccc5O4)CC3)c([N+](=O)[O-])cc2c1=O (configuration not stated) | 59.9 µM | 12 µM (≈ 6.25 µg/mL) | 6 µM (≈ 3.13 µg/mL)
CN1CCN(c2nc3c(cc2[N+](=O)[O-])c(=O)c(C(=O)O)cn3C(C)(C)C)CC1c1ccccc1 (configuration not stated) | > 134 µM | 0.84 µM (≈ 0.391 µg/mL) | 13.4 µM (≈ 6.25 µg/mL)
CC(C)(C)NC(=O)C1c2ccccc2CCN1c1nc2c(cc1[N+](=O)[O-])c(=O)c(C(=O)O)cn2C(C)(C)C (configuration not stated) | 120 µM | 2.99 µM (≈ 1.56 µg/mL) | 6 µM (≈ 3.13 µg/mL)
CC(C)(C)n1cc(C(=O)O)c(=O)c2cc([N+](=O)[O-])c(N3CCN(C(c4ccccc4)c4ccc(Cl)cc4)CC3)nc21 (configuration not stated) | > 108 µM | 1.35 µM (≈ 0.778 µg/mL) | 174 µM (≈ 100 µg/mL)
O=C(O)c1cn(C2CC2)c2nc(N3CCN(Cc4ccc5c(c4)OCO5)CC3)c([N+](=O)[O-])cc2c1=O | 127 µM | 3.16 µM (≈ 1.56 µg/mL) | 25.3 µM (≈ 12.5 µg/mL)
O=C(O)c1cn(C2CC2)c2nc(N3CCC(O)(c4ccc(Cl)cc4)CC3)c([N+](=O)[O-])cc2c1=O | 64.4 µM | 6.46 µM (≈ 3.13 µg/mL) | 25.8 µM (≈ 12.5 µg/mL)
O=C(O)c1cn(-c2ccc(F)cc2)c2nc(N3CCC4(CC3)OCCO4)c([N+](=O)[O-])cc2c1=O | 133 µM | 6.65 µM (≈ 3.13 µg/mL) | 26.6 µM (≈ 12.5 µg/mL)
O=C(O)c1cn(-c2ccc(F)cc2)c2nc(N3CCC(O)(c4ccc(Cl)cc4)CC3)c([N+](=O)[O-])cc2c1=O | 59.6 µM | 2.89 µM (≈ 1.56 µg/mL) | 11.6 µM (≈ 6.25 µg/mL)
O=C(O)c1cn(C2CC2)c2nc(N3CCC4(CC3)OCCO4)c([N+](=O)[O-])cc2c1=O | 150 µM | 7.52 µM (≈ 3.13 µg/mL) | 30 µM (≈ 12.5 µg/mL)
O=C(O)c1cn(-c2ccc(F)cc2)c2nc(N3CCN(Cc4ccc5c(c4)OCO5)CC3)c([N+](=O)[O-])cc2c1=O | 57.1 µM | 11.4 µM (≈ 6.25 µg/mL) | 45.7 µM (≈ 25 µg/mL)
O=C(O)c1cn(C2CC2)c2nc(N3CCC(n4c(=O)[nH]c5cc(Cl)ccc54)CC3)c([N+](=O)[O-])cc2c1=O | 55.5 µM | 2.97 µM (≈ 1.56 µg/mL) | 23.8 µM (≈ 12.5 µg/mL)
CC(C)(C)n1cc(C(=O)O)c(=O)c2cc([N+](=O)[O-])c(N3CCN(Cc4ccc5c(c4)OCO5)CC3)nc21 | > 123 µM | 1.53 µM (≈ 0.78 µg/mL) | 6.14 µM (≈ 3.13 µg/mL)
O=C(O)c1cn2c(n1)CN(c1nc3c(cc1[N+](=O)[O-])c(=O)c(C(=O)O)cn3C1CC1)CC2 | 142 µM | 3.54 µM (≈ 1.56 µg/mL) | 28.4 µM (≈ 12.5 µg/mL)
COc1ccc(CC2C3=C(CCCC3)CCN2c2nc3c(cc2[N+](=O)[O-])c(=O)c(C(=O)O)cn3-c2ccc(F)cc2)cc1 (configuration not stated) | < 53.5 µM | 10.7 µM (≈ 6.25 µg/mL) | 85.5 µM (≈ 50 µg/mL)
CC1CN(c2nc3c(cc2[N+](=O)[O-])c(=O)c(C(=O)O)cn3C(C)(C)C)CC(C)O1 (configuration not stated) | 159 µM | 7.74 µM (≈ 3.13 µg/mL) | 15.4 µM (≈ 6.25 µg/mL)
